Measured values: ChEMBL document CHEMBL4680181, “Identification of a 2,4-diaminopyrimidine scaffold targeting Trypanosoma brucei pteridine reductase 1 from the LIBRA compound library screening campaign” (Eur J Med Chem, 2020)
Activity calls are given as the source filed them. No cut-off for these calls is given here.

Test system: Trypanosoma brucei
Test: Inhibition of Trypanosoma brucei PTR1 at 50 uM using H2B as substrate preincubated for 10 mins followed by NADPH addition and measured up to 50 mins relative to control
Conditions: time min <=60
Oc1ccc(-c2ccc(-c3cc(O)cc(O)c3)c(-c3ccccc3)c2)cc1 gave an inhibition greater than 85%. NCCCCCCN1CC[C@H]2COc3ccccc3[C@H]21 showed an inhibition greater than 85%. For O=C1CCCCCNCc2ccc(cc2)-c2ccc(cc2)CNCCCCCC(=O)N(Cc2ccccc2)CCCCCCCCN1Cc1ccccc1, the inhibition was greater than 85%.

Test system: Trypanosoma brucei brucei
Test: Antitrypanosomal activity against bloodstream form of trypanosoma brucei brucei 427 assessed as potentiation index at 10 uM after 72 hrs in presence of MTX by resazurin staining based fluorescence assay
Format: functional
Conditions: not given
How it was run: (§1)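 Synergy index taken as the activity of test compound plus 4 μM MTX, divided by the summed activities of test compound alone and 4 μM MTX alone. Resazurin-based assay on T. brucei bloodstream forms.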
COc1ccc(COc2cc(N)nc(N)n2)cc1 gave an Activity_index of 2.2. In the case of Nc1cc(NCc2ccc(F)cc2)nc(N)n1, the Activity_index is reported as 1.8. “4-(4-Methoxybenzylamino)2,6-diaminopyrimidine” showed an Activity index of 2.2. With Nc1cc(NCc2ccccc2)nc(N)n1 the Activity_index was 1.3. Molecule NCCCCCCN1CC[C@H]2COc3ccccc3[C@H]21 has an Activity_index of 1.3.

Test system: Trypanosoma brucei brucei
Test: Antitrypanosomal activity against bloodstream form of trypanosoma brucei brucei 427 assessed as inhibition of parasitic growth at 0.1 uM after 72 hrs by resazurin staining based fluorescence assay relative to control
Format: functional, organism-based
Conditions: not given
How it was run: (§2)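 T. brucei bloodstream forms in a modified resazurin-based growth assay. EC50 (concentration inhibiting growth by 50%) obtained by nonlinear regression. Combination wells contained 4 μM MTX (methotrexate); single-agent MTX was run at 4 μM. Single-concentration tests used 10, 1 or 0.1 μM of test compound.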
In the case of O=C1CCCCCNCc2ccc(cc2)-c2ccc(cc2)CNCCCCCC(=O)N(Cc2ccccc2)CCCCCCCCN1Cc1ccccc1, the “growth inhibition (GI)” value is reported as “inactive”.

Test system: Trypanosoma brucei brucei
Test: Antitrypanosomal activity against bloodstream form of trypanosoma brucei brucei 427 assessed as potentiation index at 0.1 uM after 72 hrs in presence of MTX by resazurin staining based fluorescence assay
Format: functional
Conditions: not given
How it was run: as §1
O=C1CCCCCNCc2ccc(cc2)-c2ccc(cc2)CNCCCCCC(=O)N(Cc2ccccc2)CCCCCCCCN1Cc1ccccc1 gave an Activity_index of 1.2.

Test system: Trypanosoma brucei brucei
Test: Antitrypanosomal activity against bloodstream form of trypanosoma brucei brucei 427 assessed as inhibition of parasitic growth at 0.1 uM after 72 hrs in presence of MTX by resazurin staining based fluorescence assay relative to control
Format: functional
Conditions: read-out: GI
How it was run: as §2
With O=C1CCCCCNCc2ccc(cc2)-c2ccc(cc2)CNCCCCCC(=O)N(Cc2ccccc2)CCCCCCCCN1Cc1ccccc1 the inhibition of growth at 0.1 µM was 41%.

Test system: Trypanosoma brucei brucei
Test: Antitrypanosomal activity against bloodstream form of trypanosoma brucei brucei 427 assessed as inhibition of parasitic growth at 10 uM after 72 hrs by resazurin staining based fluorescence assay relative to control
Format: functional
Conditions: not given
How it was run: as §2
In the case of COc1ccc(COc2cc(N)nc(N)n2)cc1, the “growth inhibition (GI)” value is reported as “inactive”. With Nc1cc(NCc2ccc(F)cc2)nc(N)n1 the “growth inhibition (GI)” value was “inactive”. With “4-(4-Methoxybenzylamino)2,6-diaminopyrimidine” the “growth inhibition (GI)” value was “inactive”. For Nc1cc(NCc2ccccc2)nc(N)n1, the “growth inhibition (GI)” value was “inactive”. With NCCCCCCN1CC[C@H]2COc3ccccc3[C@H]21 the “growth inhibition (GI)” value was “inactive”.

Test system: Trypanosoma brucei brucei
Test: Antitrypanosomal activity against bloodstream form of trypanosoma brucei brucei 427 assessed as reduction in parasitic growth after 72 hrs by resazurin staining based fluorescence assay
Format: functional, organism-based
Conditions: not given
How it was run: as §2
In the case of COc1ccc(COc2cc(N)nc(N)n2)cc1, the IC50 is reported as “Not Active”. For Nc1cc(NCc2ccc(F)cc2)nc(N)n1, the IC50 was “Not Active”. With Nc1cc(NCc2ccccc2)nc(N)n1 the IC50 was “Not Active”. For NCCCCCCN1CC[C@H]2COc3ccccc3[C@H]21, the IC50 was “Not Active”.

Same assay, conditions: Trypanosoma brucei, 427, 72 h; read-out: IC50
O=C1CCCCCNCc2ccc(cc2)-c2ccc(cc2)CNCCCCCC(=O)N(Cc2ccccc2)CCCCCCCCN1Cc1ccccc1 showed an IC50 of 560 nM.

Test system: Trypanosoma brucei brucei
Test: Antitrypanosomal activity against bloodstream form of trypanosoma brucei brucei 427 assessed as inhibition of parasitic growth at 10 uM after 72 hrs in presence of MTX by resazurin staining based fluorescence assay relative to control
Format: functional
Conditions: not given
How it was run: as §2
Work on “4-(4-Methoxybenzylamino)2,6-diaminopyrimidine” yielded a growth inhibition (GI) of 41%.

Same assay, conditions: read-out: GI
For COc1ccc(COc2cc(N)nc(N)n2)cc1, the inhibition of growth at 10 µM was 42%. For Nc1cc(NCc2ccc(F)cc2)nc(N)n1, the inhibition of growth at 10 µM was 37%. In the case of Nc1cc(NCc2ccccc2)nc(N)n1, the inhibition of growth at 10 µM is reported as 24%. With NCCCCCCN1CC[C@H]2COc3ccccc3[C@H]21 the inhibition of growth at 10 µM was 51%.

Biological target: T1, Pteridine reductase 1 (Leishmania major, UniProt Q01782)
T1 sequence (Q01782 whole entry): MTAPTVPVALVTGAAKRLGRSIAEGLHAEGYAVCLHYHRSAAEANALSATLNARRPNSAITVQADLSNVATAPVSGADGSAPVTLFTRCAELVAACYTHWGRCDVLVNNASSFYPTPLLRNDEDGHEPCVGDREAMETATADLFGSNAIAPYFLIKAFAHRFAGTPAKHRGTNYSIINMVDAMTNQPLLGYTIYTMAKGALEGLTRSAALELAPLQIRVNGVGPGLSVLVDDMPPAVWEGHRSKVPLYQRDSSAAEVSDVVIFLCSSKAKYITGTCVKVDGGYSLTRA
Test: Inhibition of Leishmania major PTR1 using H2B as substrate preincubated for 10 mins followed by NADPH addition and measured up to 50 mins relative to control
Conditions: not given
How it was run: (§3)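 Purified recombinant LmPTR1 or TbPTR1 in a coupled enzyme assay. Nine-point dose response from 0.5 to 100 μM. IC50, pIC50 and Hill slope from a 4-parameter logistic fit. Ki derived by the competitive model Ki = IC50/((S/Km)+1).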
With Nc1nc(NCc2ccccc2)cc(NCc2ccccc2)n1 the Ki was greater than 100 µM. Molecule COc1ccc(COc2cc(N)nc(N)n2)cc1 has a Ki greater than 100 µM. With Nc1cc(NCc2ccc(F)cc2)nc(N)n1 the Ki was greater than 100 µM. With Nc1cc(NCc2ccccc2)nc(N)n1 the Ki was greater than 100 µM. Oc1ccc(-c2ccc(-c3cc(O)cc(O)c3)c(-c3ccccc3)c2)cc1 gave a Ki of 5.7 µM. Molecule NCCCCCCN1CC[C@H]2COc3ccccc3[C@H]21 has an IC50 greater than 100 µM and a Ki greater than 100 µM. Work on O=C1CCCCCNCc2ccc(cc2)-c2ccc(cc2)CNCCCCCC(=O)N(Cc2ccccc2)CCCCCCCCN1Cc1ccccc1 yielded a Ki of 19.2 µM.

Test system: not listed separately
Test: Inhibition of Trypanosoma brucei PTR1 using H2B as substrate preincubated for 10 mins followed by NADPH addition and measured up to 50 mins relative to control
Conditions: not given
How it was run: as §3
In the case of Nc1nc(NCc2ccccc2)cc(NCc2ccccc2)n1, the Ki is reported as “Not Active”. For Oc1ccc(-c2ccc(-c3cc(O)cc(O)c3)c(-c3ccccc3)c2)cc1, the IC50 was greater than 100 µM.

Same assay, conditions: read-out: Ki
Molecule COc1ccc(COc2cc(N)nc(N)n2)cc1 has a Ki of 800 nM. For Nc1cc(NCc2ccc(F)cc2)nc(N)n1, the Ki was 1100 nM. Nc1cc(NCc2ccccc2)nc(N)n1 gave a Ki of 3400 nM. Oc1ccc(-c2ccc(-c3cc(O)cc(O)c3)c(-c3ccccc3)c2)cc1 showed a Ki greater than 100000 nM. For NCCCCCCN1CC[C@H]2COc3ccccc3[C@H]21, the Ki was 1600 nM. Molecule O=C1CCCCCNCc2ccc(cc2)-c2ccc(cc2)CNCCCCCC(=O)N(Cc2ccccc2)CCCCCCCCN1Cc1ccccc1 has a Ki of 1600 nM.

Test system: not listed separately
Test: Selectivity ratio Ki for inhibition of inhibition of Leishmania major PTR1 to Ki for inhibition of Trypanosoma brucei PTR1
Conditions: not given
How it was run: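 Ki values for LmPTR1 and TbPTR1, each calculated from the coupled-assay IC50 with the competitive model Ki = IC50/((S/Km)+1).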
For NCCCCCCN1CC[C@H]2COc3ccccc3[C@H]21, the Ratio Ki was greater than 62.5.

Biological target: hERG (KCNH2) (Homo sapiens, UniProt Q12809)
Sequence (Q12809 whole entry): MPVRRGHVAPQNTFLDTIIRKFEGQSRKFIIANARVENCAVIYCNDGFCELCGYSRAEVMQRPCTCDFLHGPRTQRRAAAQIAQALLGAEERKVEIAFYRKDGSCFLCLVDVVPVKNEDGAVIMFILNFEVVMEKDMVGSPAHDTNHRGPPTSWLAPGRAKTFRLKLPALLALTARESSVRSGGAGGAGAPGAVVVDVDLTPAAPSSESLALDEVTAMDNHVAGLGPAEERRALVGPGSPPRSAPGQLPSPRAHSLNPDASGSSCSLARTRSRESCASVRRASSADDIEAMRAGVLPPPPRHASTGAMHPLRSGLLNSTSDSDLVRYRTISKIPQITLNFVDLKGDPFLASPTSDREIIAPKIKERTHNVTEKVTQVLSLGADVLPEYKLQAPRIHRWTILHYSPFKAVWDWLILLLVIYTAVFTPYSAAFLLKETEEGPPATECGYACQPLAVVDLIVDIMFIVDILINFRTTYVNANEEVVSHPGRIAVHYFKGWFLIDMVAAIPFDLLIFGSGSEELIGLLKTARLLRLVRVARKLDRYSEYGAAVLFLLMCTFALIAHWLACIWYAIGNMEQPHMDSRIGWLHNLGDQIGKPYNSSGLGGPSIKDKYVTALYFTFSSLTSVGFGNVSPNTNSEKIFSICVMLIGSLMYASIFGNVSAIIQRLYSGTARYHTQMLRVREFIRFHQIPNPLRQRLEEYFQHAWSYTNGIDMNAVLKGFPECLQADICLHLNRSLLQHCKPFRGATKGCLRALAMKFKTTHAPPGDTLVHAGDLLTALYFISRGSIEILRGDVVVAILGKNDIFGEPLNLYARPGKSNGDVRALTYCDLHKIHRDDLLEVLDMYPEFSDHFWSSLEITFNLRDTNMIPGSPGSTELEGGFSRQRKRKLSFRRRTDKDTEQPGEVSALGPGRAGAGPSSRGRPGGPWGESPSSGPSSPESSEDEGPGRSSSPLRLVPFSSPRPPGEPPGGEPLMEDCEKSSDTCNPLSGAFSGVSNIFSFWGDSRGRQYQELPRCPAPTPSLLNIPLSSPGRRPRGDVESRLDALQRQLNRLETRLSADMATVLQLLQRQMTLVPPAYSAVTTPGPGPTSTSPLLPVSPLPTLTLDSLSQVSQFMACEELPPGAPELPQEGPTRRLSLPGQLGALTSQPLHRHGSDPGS
Test: Inhibition of human ERG at 10 uM by fluorescence polarization assay relative to control
Conditions: not given
How it was run: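 hERG inhibition measured by fluorescence polarization (Predictor hERG assay), with compound at 10 μM.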
In the case of Nc1nc(NCc2ccccc2)cc(NCc2ccccc2)n1, the inhibition at 10 µM is reported as greater than 50%. In the case of Nc1cc(NCc2ccc(F)cc2)nc(N)n1, the inhibition at 10 µM is reported as greater than 50%. For Nc1cc(NCc2ccccc2)nc(N)n1, the inhibition at 10 µM was greater than 50%.

Biological target: CYP2D6 (Homo sapiens, UniProt P10635)
Sequence (P10635 whole entry): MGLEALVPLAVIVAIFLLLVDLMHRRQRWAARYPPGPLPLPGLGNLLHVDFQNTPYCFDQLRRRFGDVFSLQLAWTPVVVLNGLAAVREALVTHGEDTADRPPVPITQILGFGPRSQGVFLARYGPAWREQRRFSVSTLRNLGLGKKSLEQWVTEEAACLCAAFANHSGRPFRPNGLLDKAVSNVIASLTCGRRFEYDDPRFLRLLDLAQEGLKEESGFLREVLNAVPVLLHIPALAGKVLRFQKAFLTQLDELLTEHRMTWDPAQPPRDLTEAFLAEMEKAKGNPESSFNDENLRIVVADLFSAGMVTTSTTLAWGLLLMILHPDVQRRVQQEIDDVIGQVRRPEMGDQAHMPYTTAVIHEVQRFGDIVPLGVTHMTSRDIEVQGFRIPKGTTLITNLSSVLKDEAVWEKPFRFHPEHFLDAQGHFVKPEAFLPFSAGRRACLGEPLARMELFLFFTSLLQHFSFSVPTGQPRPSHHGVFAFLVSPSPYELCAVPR
Test: Inhibition of CYP2D6 (unknown origin) at 10 uM by P450-Glo assay relative to control
Format: ADME
Conditions: not given
How it was run: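 CYP2D6 inhibition measured in the P450-Glo luminescent platform, with compound at 10 μM.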
With Nc1cc(NCc2ccc(F)cc2)nc(N)n1 the inhibition at 10 µM was 30%. Molecule Nc1cc(NCc2ccccc2)nc(N)n1 has an inhibition at 10 µM of 30%.
